Shown are actives, neighbours in structure and some others; about 9.2% of the full set was active somewhere.
ERa coact pot = enhances coactivator binding to human estrogen receptor alpha | TR-FRET ERalpha-LBD/SRC-Cy5 coactivator binding, 2 h; 100 = basal binding, no effect | coactivator binding (% of control), % at 25.6 µM | hit rate 1.3% among 86,000 | AID 639; in the data active = activity above about 200%;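 note: binding measured in presence of low estradiol as agonist stimulus; 0% = peptide alone without receptor and 100% = receptor with peptide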
Target sequence (P03372 whole entry, looked up, the tested form may be a part): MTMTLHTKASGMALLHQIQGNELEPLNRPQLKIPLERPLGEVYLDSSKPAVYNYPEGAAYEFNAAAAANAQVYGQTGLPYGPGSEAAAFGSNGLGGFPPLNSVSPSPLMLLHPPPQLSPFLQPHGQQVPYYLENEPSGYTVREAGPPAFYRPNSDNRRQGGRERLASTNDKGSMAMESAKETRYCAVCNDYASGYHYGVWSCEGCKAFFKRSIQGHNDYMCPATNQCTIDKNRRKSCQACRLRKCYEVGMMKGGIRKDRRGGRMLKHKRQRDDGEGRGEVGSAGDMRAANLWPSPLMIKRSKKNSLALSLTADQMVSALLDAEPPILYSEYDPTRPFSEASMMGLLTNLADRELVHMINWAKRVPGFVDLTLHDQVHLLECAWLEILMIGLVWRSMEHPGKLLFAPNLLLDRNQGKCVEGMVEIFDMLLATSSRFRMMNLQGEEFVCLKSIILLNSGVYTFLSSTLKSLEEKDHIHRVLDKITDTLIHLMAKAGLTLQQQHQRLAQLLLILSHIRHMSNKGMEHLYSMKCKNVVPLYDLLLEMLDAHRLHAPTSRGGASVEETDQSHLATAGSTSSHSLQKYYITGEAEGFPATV
HUVEC inhibit = human endothelial cell proliferation inhibition. viability, % at 10 µM (by protocol). hit rate 1.1% among 86,000. HUVEC proliferation, CellTiter-Glo luminescence, 72 h; stronger effect = lower value. AID 648;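 active = viability at or below 30%; inactive = viability above 30%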;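 note: 100% = median luminescence of DMSO-only cell control wells on each plate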
H69AR growth 86K = blocks growth of human H69AR lung tumor cells; H69AR lung tumor viability, ATP luminescence, 72 h; stronger effect = lower value; hit rate 6% among 85,000; viability, % at 10 µM;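 active = viability at or below 40%; inactive = viability above 40%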;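 note: multidrug resistant small cell line overexpressing MRP-1 efflux transporter; 100% = mean luminescence of untreated control wells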
Fibroblast inh = blocks proliferation of human lung fibroblasts; LL 47 human lung fibroblast viability, ATP luminescence; stronger effect = lower value; AID 719; hit rate 1.1% among 85,000; viability, % at 10 µM;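 active = viability at or below 50% in the single dose screen; inactive = viability above 50%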;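 note: compound exposure lasted 72 h before the ATP readout; 100% = median luminescence of untreated cell-only wells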
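Material: human lung fibroblast line LL 47, low passage; Evaluation: viability percentage against median untreated-cell control; Buffer or medium: 15% FBS in IMEM; Incubation: 72 h compound exposure at 37 °C after overnight plating; Dosing: 0.1% DMSO in all compound wells; Measured by: CellTiter-Glo luminescence.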
ERb coact inh = ER-beta (human) coactivator binding inhibition; TR-FRET ER-beta LBD / SRC1-Cy5 peptide binding; receptor agonist-loaded with 1 µM estradiol; inhibition, % at 25.6 µM; hit rate 1.3% among 86,000; AID 633;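 active = compounds whose percent inhibition of the receptor-coactivator binding signal exceeds about 50% in the single-dose screen, limit read from the data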;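 note: 0% = receptor plus peptide wells without compound and 100% = peptide-only wells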
ERa coact inh = ER-alpha (human) coactivator binding inhibition. hit rate 1.7% among 86,000. inhibition, % at 25.6 µM. TR-FRET ER-alpha LBD / SRC-1 peptide, estradiol-bound. AID 629. P03372; in the data active = inhibition above about 50%;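 note: 0% = receptor plus peptide control and 100% = peptide only without receptor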
Numbers without * were called inactive; nt = no result shown; [ ] = another dose, or the depositor's remark.

SMILES | ERa coact pot | HUVEC inhibit | H69AR growth 86K | Fibroblast inh | ERb coact inh | ERa coact inh
COc1ccc(Cn2c(C)c(C)c(C#N)c2NC(=O)Nc2cccc(C)c2)cc1 | 76 | 65 | 56 | 74 | 50* | 70*[fluorescence artefact?]
Cc1ccsc1/C=C/c1ccc2cccc(O)c2n1 | 89 | 62 | 18* | 45* | 4 | -7
C=CCn1c(=O)c2c3c(sc2n2c(Nc4ccc(C(=O)OCC)cc4)nnc12)CCCC3 | 111 | 86 | 39* | 104 | -2 | 3
COc1cccc(CN2C(=O)C3(C(C#N)=C(N)OC4=C3C(=O)CCC4)c3ccccc32)c1 (configuration not stated) | 114 | 4.0* | 19* | 20* | 6 | -10
COc1cc(C(=O)Nc2sc3c(c2C(=O)NCc2ccco2)CCCC3)cc(OC)c1OC | 125 | 68 | 60 | 87 | -9 | -14
CC(C)n1c(NCCc2ccccc2)nc2c1c(=O)n(C)c(=O)n2C | 96 | 90 | 96 | 102 | -6 | -4
O=C(C1CCN(S(=O)(=O)c2cccc3cccnc23)CC1)N1CCN(c2ccc(Cl)cc2)CC1 | 102 | 91 | 61 | 90 | 6 | 5
Cc1sc(NC(=O)CSc2nnc3scc(-c4ccccc4)n23)c(C#N)c1C | 224*[fluorescence artefact?] | 89 | 98 | 89 | 34 | 37
COc1cc(-c2nc3ccccc3s2)ccc1O | 97 | 50 | 40* | 90 | -19 | 1
CC(C)CCn1nnnc1C(c1ccc(F)cc1)N1CCC(C(N)=O)CC1 (configuration not stated) | 106 | 101 | 88 | 102 | -9 | -7
CC(C)CNC(=O)C1CCN(c2ccc(S(=O)(=O)N3CCOCC3)cc2Cl)CC1 | 109 | 97 | 92 | 95 | -8 | -2
Cc1cc(C(F)F)n2nc(C(=O)Nc3sc4c(c3C#N)CCC(C)C4)nc2n1 (configuration not stated) | 101 | 87 | 102 | 95 | -4 | -9
COC(=O)C1C(=O)c2c([nH]c(C(=O)OC3CCCC3)c2C)CC1C (configuration not stated) | 98 | 90 | 70 | 90 | -9 | 2
COCCNC(=O)c1ccc(Cl)c(Cl)c1 | 92 | 103 | 105 | 100 | 10 | -1
CCCCNC(=S)NNC(=O)c1nn(C)cc1Cl | 92 | 95 | 95 | 103 | -19 | -3
O=S1(=O)N=C2CCCN2C(c2ccc(F)cc2)N1 (configuration not stated) | 94 | 103 | 101 | 102 | -1 | -4
COc1cccc(C(=O)Nc2nc3c(s2)CN(C)CC3)c1 | 104 | 90 | 86 | 101 | -12 | -2
Clc1ccc2c(c1)CNc1c(ncnc1N1CCOCC1)O2 | 103 | 72 | 93 | 97 | -8 | -6
COc1ccc(NC(=O)c2ccco2)cc1N | 50 | 80 | 62 | 116 | 61* | 55*
CCOC(=O)c1csc(NC(=O)CSc2nnnn2CC)n1 | 110 | 98 | 57 | 99 | 1 | 0
Cc1ccc(NC(=O)c2cc(N3CCOCC3)nc3ccccc23)cc1 | 100 | 91 | 33* | 86 | -9 | 0
NC1=NC2(CCCCC2)n2c(nc3ccccc32)N1 | 36 | 88 | 92 | 87 | 3 | 52*[fluorescence artefact?]
CCOC(=O)c1nnc(-c2cccs2)nc1Oc1ccccc1C(=O)OC | 87 | 74 | 31* | 97 | 6 | 19
Cc1ccc(C(=O)NCC(=O)OCC(=O)c2c(N)n(C)c(=O)n(C)c2=O)s1 | 64 | 103 | 102 | 93 | 50* | 53*
C#CCSc1nc(-c2cccs2)ccc1C#N | 146 | 57 | 43 | 82 | -1 | 2
SMILES | ERa coact pot | HUVEC inhibit | H69AR growth 86K | Fibroblast inh | ERb coact inh | ERa coact inh
Cc1cc(C)n2nc(C(=O)OCC(=O)c3cc(C)n(C)c3C)nc2n1 | 63 | 86 | 88 | 94 | 51*[fluorescence artefact?] | 40
CCOC(=O)c1c(-c2ccccc2)c(C(C)=O)c(=O)n(C)c1C | 120 | 106 | 94 | 99 | -4 | -8
O=C(COc1ccc(S(=O)(=O)N2CCOCC2)cc1)Nc1ccc2c(c1)OCCO2 | 118 | 94 | nt | 92 | -2 | -6
O=C(Nc1ccc(C(=O)Oc2ccccc2)c(O)c1)c1ccco1 | 99 | 86 | 62 | 96 | -1 | -5
COCCOC(=O)c1c(C)oc2ccc(O)c(CN3CCC(C)CC3)c12 | 108 | 92 | 87 | 95 | 1 | -3
Nc1c(C(=O)NCCN2CCOCC2)c2nc3ccccc3nc2n1-c1ccccc1 | 109 | 96 | 36* | 98 | -25 | -32
Cc1ccc(-n2c(=O)c3sccc3n(CC(=O)NCc3ccco3)c2=O)cc1 | 119 | 99 | 80 | 99 | -6 | -6
COc1ccc(CCNC(=O)c2cnn3c(C(F)F)cc(C)nc23)cc1OC | 91 | 103 | 90 | 101 | -1 | 8
C=CCc1cccc(/C=N/c2ncccc2O)c1O | 63 | 101 | 98 | 95 | 58*[fluorescence artefact?] | 22
COc1cccc(N2C(=O)CC(N3CCC(C(N)=O)(N4CCCCC4)CC3)C2=O)c1 (configuration not stated) | 119 | 97 | 94 | 103 | -6 | -9
C/C(N)=C(/C#N)C(=O)CSc1nnnn1-c1ccc(C)cc1 | 59 | 102 | 96 | nt | 64* | 51*[fluorescence artefact?]
O=C(CN1CCN(Cc2ccccc2)CC1)c1ccccc1 | 104 | 104 | 87 | 96 | -1 | -5
CCOC(=O)c1c(-c2ccccc2)oc2ccc(O)c(CN(C)C)c12 | 87 | 55 | 10* | 73 | -6 | 0
CCCn1c(NCc2ccco2)nc2c1c(=O)n(C)c(=O)n2C | 96 | 105 | 84 | 97 | 53*[fluorescence artefact?] | 64*[fluorescence artefact?]
O=C(NCc1ccccc1)c1ccc(COCC(F)(F)F)o1 | 98 | 93 | 97 | 103 | -23 | -7
CCCCCOc1ccccc1C(=O)NCC(=O)O | 119 | 97 | 83 | 107 | 79*[fluorescence artefact?] | -3
N#CC(c1ccccc1)c1ccc2c(C(F)(F)F)cc(C(F)(F)F)nc2n1 (configuration not stated) | 107 | 63 | 24* | 39* | -3 | -3
Cc1ccccc1C(=O)NCc1nnc(SCC(=O)N2c3ccccc3Sc3ccccc32)n1C | 91 | 86 | 101 | 96 | -4 | -5
O=C(CSc1nnnn1-c1ccc2c(c1)OCCO2)OC1CCCCC1 | 212* | 100 | 96 | 95 | -1 | -8
CCCCN(CC)C(=O)Cn1cnc2ccc(S(=O)(=O)N3CCC(C)CC3)cc2c1=O | nt | 100 | 92 | 104 | nt | nt
CCOC(=O)/C(=C\Nc1ccccc1C(F)(F)F)Sc1ncc(C(F)(F)F)cc1Cl | 90 | 138 | 100 | 104 | -2 | -6
Cc1c(NC2=NC3(CCCCC3)Cc3ccccc32)c(=O)n(C)n1-c1ccccc1 | 101 | 94 | 85 | 104 | 6 | 1
N#CC(C(=O)Nc1ccc(Cl)c(Cl)c1)=C1Nc2ccccc2N1 | 46 | 60 | 52 | 83 | 70*[fluorescence artefact?] | 79*[fluorescence artefact?]
CC(C)Cn1c(=O)c(C(=O)Nc2ccncc2)c(O)c2ccccc21 | 146 | 62 | 9.8* | 65 | 38 | 51*[fluorescence artefact?]
